Assay results pooled from the literature.
Protocols differ between the studies behind these lines.
Target: Tyrosine-protein kinase BTK (BTK, Homo sapiens, UniProt Q06187)
Read-out: enzyme activity
Mode: inhibitor

SMILES | method | tested at | inhibition [%]
C=CC(=O)Nc1cc(Nc2nccc(Nc3cc(Cl)c(F)cc3C(C)(C)O)n2)c(OC)cc1N1CC[C@@H](N(C)C)C1 | – | 1 µM | 96
CC/C(=N\NC(=O)NCc1cccc(O)c1)c1ccc(O)c(C)c1O | – | 0.1 µM | -0.2
CNCc1ccc(-c2cc(-c3nc(-c4ccc(S(=O)(=O)C(C)C)cc4)cnc3N)on2)cc1 | – | 0.4 µM | 4
CNC(=O)c1cc(Oc2ccc(NC(=O)Nc3ccc(Cl)c(C(F)(F)F)c3)cc2)ccn1 | – | 0.3 µM | 1
CNC(=O)c1cc2c(Oc3ccc(NC(=O)C4(C(=O)Nc5ccc(F)cc5)CC4)cc3)ccnc2cc1OC | radiometric | 1 µM | 94
CC#CC(=O)N1CCC[C@H]1c1nc(-c2ccc(C(=O)Nc3ccccn3)cc2)c2c(N)nccn12 | radiometric | 0.1 µM | 83
CNc1cccc2cc(C(=O)Nc3ccc(C(=O)O)cc3)c(=O)[nH]c12 | – | 10 µM | 2.1
Cc1ccc(Nc2nccc(N(C)c3ccc4c(C)n(C)nc4c3)n2)cc1S(N)(=O)=O | – | 10 µM | 72
CS(=O)(=O)Nc1cccc(-c2csc(NC(=O)CSc3nc4nccnc4c(=O)n3CCc3ccccc3)n2)c1 | – | 10 µM | 3
CCN(CC)CCNC(=O)c1c(C)[nH]c(/C=C2\C(=O)Nc3ccc(F)cc32)c1C | – | 10 µM | 85
COc1cc2ncnc(Nc3ccc(Oc4ccccc4)cc3C)c2cc1OC | – | 1 µM | 71
CN(c1ncccc1CNc1nc(Nc2ccc3c(c2)CC(=O)N3)ncc1C(F)(F)F)S(C)(=O)=O | – | 1 µM | 65
CN(C)C1CCN(CC#Cc2nn(C3CCCC3)c3nc(NCc4ccccc4)ncc23)C1 (stereo not shown) | FRET | 10 µM | 22
